Measurements pooled from the literature.
Target: Serine/threonine-protein kinase 10 (STK10, Homo sapiens, UniProt O94804)

| Compound | observed | mode | technique | cell line | concentration | endpoint | value |
| --- | --- | --- | --- | --- | --- | --- | --- |
| CCN(CC)CCNC(=O)c1c(C)[nH]c(/C=C2\C(=O)Nc3ccc(F)cc32)c1C | enzyme activity | inhibitor |  |  | 10 µM | inhibition | 83% |
| CN([C@@H]1CCc2c(CC(=O)O)c3ccccc3n2C1)S(=O)(=O)c1ccc(F)cc1 | cell-free assay |  | competition with immobilised ligand |  | 1 µM | remaining binding | 100% |
| CN1CC(Oc2cnc(C#N)cc2-c2ccn3nc(NC(=O)C4CC4)cc3c2)C1 | enzyme activity | inhibitor |  |  | 1 µM | inhibition | 30% |
| CNC(=O)c1cc(Oc2ccc(NC(=O)Nc3ccc(Cl)c(C(F)(F)F)c3)cc2)ccn1 | enzyme activity | inhibitor |  |  | 0.3 µM | inhibition | 43% |
| CCN1CCN(Cc2ccc(NC(=O)c3ccc(C)c(/C=C/c4cnc5[nH]ccc5c4OC)c3)cc2C(F)(F)F)CC1 | target engagement in cells | inhibitor | chemoproteomics | A-375 | 50 nM | inhibition | -39.1% |
| CCCS(=O)(=O)Nc1ccc(F)c(C(=O)c2c[nH]c3ncc(-c4ccc(Cl)cc4)cc23)c1F | enzyme activity | inhibitor |  |  | 1 µM | inhibition | < 10% |
| Cc1cc(NC(=O)c2cccc3cc(-c4cccc5[nH]nc(N)c45)ccc23)ccc1F | enzyme activity | inhibitor |  |  | 0.1 µM | activity vs control | 97% |
| COc1cc2c(N3CCN(C(=O)Nc4ccc(OC(C)C)cc4)CC3)ncnc2cc1OCCCN1CCCCC1 | cell-free assay |  |  |  | 0.5 µM | remaining signal | 95% |
| FC(F)(F)c1ccc2c(c1)nc(-c1cccnc1)n2C1CC1 | cell-free assay |  | competition with immobilised ligand |  | 1 µM | remaining binding | 100% |
| Cc1cnn2ncc(-c3ccnc(N(C)C)n3)c2c1 | binding |  |  |  | 1 µM | remaining binding | 100% |
| COc1cc(Cl)c(C(=O)N[C@@H](CN[C@H]2CC[C@@H](N)CC2)Cc2ccc(C#N)cc2)cc1-c1ccc(CN[C@H](C)c2ccc(C)cc2)o1 | enzyme activity | inhibitor |  |  | 1 µM | remaining activity | 110% |
| O=C(Nc1cnn(-c2csc(C(=O)NC3COC3)c2)c1)Nc1ccccc1Cl | enzyme activity | inhibitor |  |  | 5 µM | remaining activity | 87.9% |
| O=C(O)[C@H]1[C@H](Cn2nnc3ccccc3c2=O)CC[C@@H]1C(=O)c1ccc(OCCC2CCOCC2)cc1 | cell-free assay |  | competition with immobilised ligand |  | 1 µM | remaining binding | 100% |
| Nc1ncnc2occ(-c3ccc(NC(=O)Nc4cc(C(F)(F)F)ccc4F)cc3)c12 | cell-free assay | inhibitor |  |  | 20 µM | remaining signal | 0% |
| O=C(Nc1cnn(-c2csc(C(=O)NC3COC3)c2)c1)Nc1c(F)cccc1Cl | enzyme activity | inhibitor |  |  | 5 µM | remaining activity | 89% |
| Cc1noc([C@H]2C[C@@H](c3ccc(C(F)(F)F)cc3)CN(C(=O)N3CCS(=O)(=O)C3)C2)n1 | cell-free assay |  | competition with immobilised ligand |  | 1 µM | remaining binding | 100% |
| Nc1nc(Nc2ccc(S(N)(=O)=O)cc2)nn1C(=O)c1c(F)cccc1F | cell-free assay |  |  |  | 0.5 µM | remaining signal | 17% |
| C[C@@H](c1cccc(C#N)c1)n1cc(Cl)cc(C(N)=O)c1=N | cell-free assay |  | competition with immobilised ligand |  | 1 µM | remaining binding | 86% |
| CC(C)(O)[C@H]1CC[C@H](Nc2ccc3ncc(-c4cccc(C(F)(F)F)c4)n3n2)CC1 | enzyme activity | inhibitor |  |  | 1 µM | remaining activity | 63.8% |
| O=S(=O)(NC1CCC(c2cc(F)ccc2F)(S(=O)(=O)c2ccc(Cl)cc2)CC1)C(F)(F)F (centres unmarked) | cell-free assay |  | competition with immobilised ligand |  | 1 µM | remaining binding | 100% |
| Cc1ccc(Nc2nccc(N(C)c3ccc4c(C)n(C)nc4c3)n2)cc1S(N)(=O)=O | enzyme activity | inhibitor |  |  | 0.5 µM | remaining activity | 50.1% |
| c1ccc(N2CCN(Cc3nc4ccccc4[nH]3)CC2)nc1 | binding |  | competition with immobilised ligand |  | 1 µM | remaining binding | 100% |
| CCN1CCN(Cc2ccc(NC(=O)c3ccc(C)c(Oc4ccnc5[nH]ccc45)c3)cc2C(F)(F)F)CC1 | target engagement in cells | inhibitor | chemoproteomics | A-375 | 0.5 µM | inhibition | -177% |
